ABCB1 block: inhibitors of human ABCB1 transporter, ABCG2 counter-screen. P08183. CCRF-Adr cells, JC-1 efflux, flow cytometry. inhibition, % at 6.6 µM. 190,000 tested, 0.067% active. AID 1326; in the data active = inhibition above about 40%;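 note: 0% = vehicle and 100% = reference inhibitor; higher value means more JC-1 retained so stronger ABCB1 efflux block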
PKD1 kinase inh: blocks activity of human protein kinase D1; Q15139; PKD1 kinase fluorescence polarization assay; inhibition, % (no concentration beside the values); 200,000 tested, 0.056% active
Target sequence (Q15139 whole entry, looked up): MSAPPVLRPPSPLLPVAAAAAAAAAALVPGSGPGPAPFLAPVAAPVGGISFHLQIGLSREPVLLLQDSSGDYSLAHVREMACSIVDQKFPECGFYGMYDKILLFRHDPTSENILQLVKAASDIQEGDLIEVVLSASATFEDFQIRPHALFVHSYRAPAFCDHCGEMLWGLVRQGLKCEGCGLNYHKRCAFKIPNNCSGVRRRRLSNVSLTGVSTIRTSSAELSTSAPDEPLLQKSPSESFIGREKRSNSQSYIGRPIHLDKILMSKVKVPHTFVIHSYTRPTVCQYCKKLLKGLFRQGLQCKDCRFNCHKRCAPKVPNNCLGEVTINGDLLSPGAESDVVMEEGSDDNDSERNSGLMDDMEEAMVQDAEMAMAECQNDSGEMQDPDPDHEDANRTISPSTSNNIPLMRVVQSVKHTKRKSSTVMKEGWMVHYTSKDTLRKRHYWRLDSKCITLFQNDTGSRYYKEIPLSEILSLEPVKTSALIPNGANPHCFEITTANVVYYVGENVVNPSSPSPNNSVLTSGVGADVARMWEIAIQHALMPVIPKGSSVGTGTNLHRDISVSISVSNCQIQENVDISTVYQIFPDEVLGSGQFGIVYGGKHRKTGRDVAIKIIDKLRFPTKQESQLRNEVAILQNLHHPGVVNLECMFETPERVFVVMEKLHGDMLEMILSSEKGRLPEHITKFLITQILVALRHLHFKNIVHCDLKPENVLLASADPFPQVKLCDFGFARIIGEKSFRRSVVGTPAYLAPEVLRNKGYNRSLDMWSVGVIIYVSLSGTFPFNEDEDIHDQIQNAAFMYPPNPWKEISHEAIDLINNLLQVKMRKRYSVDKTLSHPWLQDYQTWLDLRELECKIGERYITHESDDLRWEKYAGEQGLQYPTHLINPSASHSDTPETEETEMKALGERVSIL
GSH bead fluor: GSH bead compound fluorescence profile | GSH beads flow cytometry, compound fluorescence 488/530 nm; active compounds read high | AID 1776 | 190,000 tested, 0.25% active | fluorescence (KMESF) at 10 µM; in the data active = fluorescence above about 89;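 note: glutathione beads carrying GST-tagged Bcl family fusion proteins plus one bare bead set; values are compound well signal with DMSO vehicle wells as background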
ABCG2 inh: inhibitors of human ABCG2 transporter, ABCB1 counter-screen. Q9UNQ0. IgMXP3 cells, JC-1 efflux, flow cytometry. inhibition, % at 6.6 µM. 190,000 tested, 0.1% active;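 active = inhibition above 80%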;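 note: 0% = DMSO and 100% = nicardipine control wells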
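Read-out basis: Efflux inhibition in percent versus controls | Test system: ABCG2 IgMXP3 and barcoded ABCB1 CCRF-Adr cell mix | Quantity: 3 million cells/mL in well | Schedule: 10 min at 25 °C | Control set: Nicardipine as high control, DMSO as low control | Reagent: JC-1 as fluorescent efflux pump substrate | Signal: Flow cytometry of retained JC-1 fluorescence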
Avidin bead fluor: compound fluoresces at 488/530 nm on avidin beads. fluorescence (KMESF) at 10 µM. compound fluorescence 488/530 nm, flow cytometry; active compounds read high. 220,000 tested, 0.38% active; in the data active = fluorescence above about 47
L major viab: Leishmania major promastigote growth inhibition. Leishmania major promastigotes, resazurin fluorescence viability. inhibition, % at 10 µM. 200,000 tested, 9% active. AID 1063;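 note: promastigotes grown with compound for 44 hours at 28 °C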
* = called active by the depositor. Shown is part of a subset that was picked to be rich in hits. Cut-off read from the data, not from the text of the source, unless noted: active = inhibition above about 50%; inactive = the rest.

Screening COc1cccc(-n2c(SC)nnc2-c2cnccn2)c1 returned ABCB1 block -0.4, PKD1 kinase inh -1.5, GSH bead fluor 10, ABCG2 inh -0.6, Avidin bead fluor 21 and L major viab -7.0.
Screening O=C(Nc1ccc([N+](=O)[O-])cc1)c1cn(-c2ccccc2)nc1-c1cc2ccccc2o1 returned ABCB1 block 0.0, PKD1 kinase inh -10.1, GSH bead fluor 9, ABCG2 inh 5.3, Avidin bead fluor 12 and L major viab 55.5*.
`Cc1cccc(OCC(O)Cn2c(=N)n(CCN3CCCCC3)c3ccccc32)c1` (centres undefined) gave ABCB1 block 0.8, PKD1 kinase inh 0.0, GSH bead fluor 22, ABCG2 inh 1.9, Avidin bead fluor 25 and L major viab 100.4*.
Screening C=CCS(=O)(=O)N1CCC(CCOc2ccccc2)(C(=O)OCC)CC1 returned ABCB1 block 0.6, PKD1 kinase inh -2.9, GSH bead fluor 18, ABCG2 inh 2.2, Avidin bead fluor 12 and L major viab -1.8.
`CCC(C)c1ccc(OCCCCN2CCOCC2)cc1` (centres undefined) gave ABCB1 block 1.3, PKD1 kinase inh -2.6, GSH bead fluor 24, ABCG2 inh 15.9, Avidin bead fluor 12 and L major viab 97.0*.
For CN(CC(O)Cn1c2ccccc2c2ccccc21)S(C)(=O)=O (centres undefined) the results were ABCB1 block 0.2, PKD1 kinase inh -1.7, GSH bead fluor 12, ABCG2 inh 0.7, Avidin bead fluor 10 and L major viab 5.5.
`Cc1ccc(C)c(CN2C(=O)COc3ccc(C(=O)c4ccccc4C(=O)O)cc32)c1` gave ABCB1 block 1.5, PKD1 kinase inh -0.1, GSH bead fluor 13, ABCG2 inh 7.8, Avidin bead fluor 11 and L major viab 100.2*.
For COc1cccc(C(=O)NCCCN2CCN(CCCNC(=O)c3cccc(OC)c3)CC2)c1 the results were ABCB1 block 0.2, PKD1 kinase inh -1.6, GSH bead fluor 15, ABCG2 inh 3.6, Avidin bead fluor 13 and L major viab -1.4.
For O=C1C2C3C=CC(C2C(=O)N1c1cccc(O)c1)C1C2C(=O)N(c4cccc(O)c4)C(=O)C2C31 (centres undefined) the results were ABCB1 block 0.6, PKD1 kinase inh -3.6, GSH bead fluor 14, ABCG2 inh 9.8, Avidin bead fluor 10 and L major viab -15.2.
Screening O=C1NC(=S)N(c2cccc(Cl)c2)C12CCCCC2 returned ABCB1 block 0.1, PKD1 kinase inh -1.0, GSH bead fluor 9, ABCG2 inh 0.6, Avidin bead fluor 15 and L major viab 52.2*.
For O=C(/C=C/c1ccco1)Nc1nc(-c2ccccn2)cs1 the results were ABCB1 block 0.3, PKD1 kinase inh -1.7, GSH bead fluor 16, ABCG2 inh 2.4, Avidin bead fluor 9 and L major viab 99.8*.
Cc1cc2oc(C(=O)N(Cc3ccccc3)C3CCS(=O)(=O)C3)cc(=O)c2cc1Cl (centres undefined) was read as ABCB1 block 3.5, PKD1 kinase inh 4.3, GSH bead fluor 11, ABCG2 inh 14.4, Avidin bead fluor 10 and L major viab 50.2*.
`Fc1ccc(/C=N/Nc2ncnc3nc[nH]c23)cc1F` gave ABCB1 block 0.1, PKD1 kinase inh -1.6, GSH bead fluor 13, ABCG2 inh 7.4, Avidin bead fluor 5 and L major viab 50.1*.
Screening O=C(CCS(=O)(=O)c1ccccc1)Nc1nc(-c2cccs2)cs1 returned ABCB1 block 1.2, PKD1 kinase inh -6.0, GSH bead fluor 19, ABCG2 inh 17.8 and L major viab 50.4*.
CC1Cc2ccccc2N1C(=O)Cn1c(=O)oc2cc(S(=O)(=O)N3CCCCC3)ccc21 (centres undefined) was read as ABCB1 block 0.3, PKD1 kinase inh -18.2, GSH bead fluor 13, ABCG2 inh 0.6, Avidin bead fluor 5 and L major viab 99.7*.
For O=C(CSc1nnc(-c2ccncc2)n1Cc1ccco1)c1ccc(Cl)cc1 the results were ABCB1 block 0.7, PKD1 kinase inh 6.0, GSH bead fluor 12, ABCG2 inh 3.1, Avidin bead fluor 8 and L major viab 29.8.
OC(COc1ccccc1)CN1CCOCC1 (centres undefined) was read as ABCB1 block 0.1, PKD1 kinase inh -4.3, GSH bead fluor 15, ABCG2 inh 1.2, Avidin bead fluor 5 and L major viab -1.2.
For Cc1cccc(NC(=S)N2CCC(N(C)CC3CCCO3)CC2)c1 (centres undefined) the results were ABCB1 block 0.1, PKD1 kinase inh -4.1, GSH bead fluor 11, ABCG2 inh 13.5, Avidin bead fluor 16 and L major viab 85.5*.
COc1ccc(C(=O)N/C(=C\c2ccc3c(c2)OCO3)C(=O)Nc2ccc(C(=O)O)cc2)cc1 was read as ABCB1 block 0.1, PKD1 kinase inh -2.9, GSH bead fluor 69, ABCG2 inh -0.3, Avidin bead fluor 7 and L major viab -7.2.
`O=C(Cn1c2c(sc1=O)C1c3ccccc3OCC1CS2)Nc1ccc(Cl)c(Cl)c1` (centres undefined) gave ABCB1 block 0.7, PKD1 kinase inh -12.6, GSH bead fluor 6, ABCG2 inh 1.9, Avidin bead fluor 2 and L major viab 95.7*.
Cc1noc2c1C(c1ccc(N(C)C)cc1)C1=C(CC(C)(C)CC1=O)N2 (centres undefined) was read as ABCB1 block 0.5, PKD1 kinase inh -3.9, GSH bead fluor 5, ABCG2 inh 0.5, Avidin bead fluor 8 and L major viab 3.8.
Cn1c(=O)c2ncn(CC(=O)Nc3nc(-c4ccc(Cl)cc4)cs3)c2n(C)c1=O was read as ABCB1 block 0.4, PKD1 kinase inh -3.1, GSH bead fluor 11, ABCG2 inh 1.9, Avidin bead fluor 21 and L major viab 0.6.
For CCCCC(=O)Nc1ccc(C(=O)NNC(=S)NC(=O)c2ccco2)cc1 the results were ABCB1 block -0.8, PKD1 kinase inh -5.7, GSH bead fluor 14, ABCG2 inh -1.8, Avidin bead fluor 6 and L major viab 6.3.
For CCOC(=O)N1CCN(C(=O)CN(Cc2ccc(Cl)cc2)S(C)(=O)=O)CC1 the results were ABCB1 block 0.5, PKD1 kinase inh 5.6, GSH bead fluor 13, ABCG2 inh 4.8, Avidin bead fluor 7 and L major viab -1.5.
For Fc1ccc(N2CCN(Cc3cnc(N4CCOCC4)s3)CC2)cc1 the results were ABCB1 block 0.7, PKD1 kinase inh -2.7, GSH bead fluor 12, ABCG2 inh 5.3, Avidin bead fluor 16 and L major viab 63.6*.
For COc1ccc(C2=C/C(=C\c3cccc(OC(C)=O)c3)C(=O)O2)cc1 the results were ABCB1 block -0.7, PKD1 kinase inh -8.5, GSH bead fluor 13, ABCG2 inh -3.1, Avidin bead fluor 17 and L major viab 50.7*.
Screening Cc1cccc(C)c1OCCCCCNCCO returned ABCB1 block 0.2, PKD1 kinase inh 4.6, GSH bead fluor 42, ABCG2 inh 0.8, Avidin bead fluor 7 and L major viab 89.2*.
Fc1cccc(Cc2noc(CN3CCC(c4ccncc4)CC3)n2)c1 was read as ABCB1 block 0.0, PKD1 kinase inh -5.2, GSH bead fluor 9, ABCG2 inh -1.0, Avidin bead fluor 8 and L major viab 94.6*.
